This data set is described as follows: Toxicity liver stage against HepG2, at 10uM. Format: cell-based. Details: test concentration 10 uM, cell line HepG2-A16-CD81EGFP. The following applies: human, HepG2-A16-CD81EGFP cells; read-out: INHIBITION
Summed up:
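Uninfected HepG2-A16-CD81EGFP cells, 3 × 10^3 per well, 1536-well, plated on prespotted compound at 10 μM final, parasite-free screening media added to match infected plates; puromycin 10 μM positive, DMSO 0.5% negative; run in parallel with 48 h PbLuc assay at 37 °C, 5% CO2; viability by CellTiter-Glo luminescence, normalized to controls.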
In the case of `CS(=O)(=O)NC[C@H]1OC[C@@H]2CCN(C(=O)c3cccnc3)C[C@@H]21`, the cytotoxicity at 10 µM turned out to be 5.31%.

Regarding `Cc1cnn(C2CN(Cc3noc(-c4ccccc4)n3)C2)c1`, the cytotoxicity at 10 µM was -1.52%. Then `O=C(NCc1cnc2n1CCN(c1ncc(F)cn1)CC2)C1CCC1`, with -0.881%; and `Cc1ccc(CNC(=O)c2ccc(S(=O)(=O)N3C[C@H]4C[C@@H]3CN4)cc2)o1`, with -7.2%; and `CN(C)Cc1cnc(C2CCN(C(=O)c3cc(F)cc(F)c3)C2)[nH]1` (stereo not drawn), with 2.5%. For the compound `CC(C)CCN1C[C@@H]2C[C@H](C(=O)NCC(C)C)[C@H](C1)O2`, the cytotoxicity at 10 µM amounted to 5.9%. Then `Cc1nonc1OCCNc1ncnc2sc3c(c12)CCNC3`, with -1.69%.

For `COCCNC(=O)[C@@H]1CC[C@@H]2[C@@H](CCN2Cc2cnn(C)c2)O1`, the cytotoxicity at 10 µM was -12.2%. Then `Cc1cnn(CC2CCCN2C(=O)c2n[nH]c(=O)c3ccccc23)c1` (stereo not drawn), with -21.9%; and `CCc1nc(C(=O)N2CCN(CC)CC2)nn1-c1ccccc1Cl`, with 2.79%. With `Cc1ncc(C(=O)N2CCCN(Cc3ccccc3F)CC2)c(O)n1`, the cytotoxicity at 10 µM worked out at 0.903%. Turning to `CCc1nnc(CN(CC)C(=O)C2CC(=O)N(C3CCCC3)C2)o1` (stereo not drawn), the cytotoxicity at 10 µM was -2.57%. In the case of `COc1ccc(C2(CNC(C)c3nnc(C)o3)CCCCC2)cc1` (stereo not drawn), the cytotoxicity at 10 µM is 4.21%.

Turning to `NC1CCCCN(Cc2ccccc2CS(=O)(=O)c2ccccc2)C1` (stereo not drawn), the cytotoxicity at 10 µM is -20.9%. In the case of `Cc1ccc(C(=O)N2CCc3ncc(Cn4cccn4)n3CC2)o1`, the cytotoxicity at 10 µM came out at 2.31%. `COC(=O)Nc1cccc(C(=O)N(C)Cc2cccc(O)c2)c1`: the cytotoxicity at 10 µM is -5.88%. In the case of `C[C@@H]1CN(c2ccc(Cl)cn2)C[C@]1(C)O`, the cytotoxicity at 10 µM amounted to 4.38%.

Take `CCn1c(C)cc(C(=O)N2CCCC(n3ccnc3C)C2)c1C` (stereo not drawn): the cytotoxicity at 10 µM was -1.51%. Then `CC(=O)N1CCN(C(=O)c2cccc(OCc3cscn3)c2)CC1`, with -7.57%; and `COc1ccc2[nH]c(=O)c(CN(C)CCN3CCCC3)cc2c1`, with 1.97%; and `c1cnn(Cc2cnc3n2CCN(CC2CCCCC2)C3)c1`, with -78.8%. Then `CSCC(=O)N1CCCCC1Cn1cc(C)cn1` (stereo not drawn), with -8.24%; and `O=S(=O)(N1CCCCCC1)N1CCN(Cc2ccc(F)cc2Br)CC1`, with -132%. For `Cc1nccc(C(=O)N2CCCC2c2c(C)nn(C)c2C)n1` (stereo not drawn), the cytotoxicity at 10 µM was -2.42%. Regarding `Fc1ccccc1Oc1nccnc1C1CCN(C2CCOCC2)CC1`, the cytotoxicity at 10 µM turned out to be 13.9%. The same measure for `Cc1cccc(CN2C(=O)CC[C@@H]3[C@H]2CCN3C(=O)c2ccsc2)n1`: -85.7%; for `CN1CCN(Cc2ccccc2CNC(=O)c2ccc(Br)cc2F)CC1`: 4.65%. Then `Cn1ccnc(Nc2ccc3c(c2)CCN3C(=O)c2ccoc2)c1=O`, with -65.2%. For the compound `Cn1nc(COCC2CC2)c2c1CCN(Cc1ccco1)C2`, the cytotoxicity at 10 µM was -1.77%. Then `COc1ccc(-n2nc(C)c(C(C)=O)c2C)cc1CO`, with 11.2%; and `Cc1cc(O)c(OCC(=O)/N=c2\[nH]cc(C)s2)cn1`, with -12.4%.

As to `Cc1cc(N2CCCC2c2nnc3n2CCCCC3)nc(N)n1` (stereo not drawn), the cytotoxicity at 10 µM is -10.1%. The same measure for `CCC(CC)N(Cc1ccc2c(c1)OCO2)C(=O)c1ccc(=O)n(C)c1`: 9.06%; for `CN1CCCC(C(=O)N2CCC(Oc3ncccn3)CC2)C1` (stereo not drawn): -5.2%; for `CN(C)C(=O)CN1CCc2ncnc(C3CC3)c2CC1`: -94.1%. Regarding `CC(C)(C)c1nnnn1CC(=O)N(CCC#N)c1ccccc1`, the cytotoxicity at 10 µM is -14.2%. The same measure for `O=C(Cn1cnc2ccsc2c1=O)c1ccc2c(c1)OCCO2`: 3.1%. The same measure for `CNC(=O)[C@@H]1COC[C@H]2CN(C(=O)c3ccc(C)c(F)c3)C[C@H]21`: 0.165%.

Source of the values: ChEMBL document CHEMBL4513216, “Probing the Open Global Health Chemical Diversity Library for Multistage-Active Starting Points for Next-Generation Antimalarials” (ACS Infect Dis, 2020).
